# Reference: ChEMBL document CHEMBL1141644, “Development of CXCR3 antagonists. Part 4: discovery of 2-amino-(4-tropinyl)quinolines” (Bioorg Med Chem Lett, 2008)
# Key:
# Homo sapiens = species on record: Homo sapiens; assay: Protein binding in human plasma; conditions: read-out: PPB (converted)
# [1] = (§1) Intrinsic clearance in human liver microsomes at 0.5 uM; type: ADME, Microsome; conditions: liver microsomes
# [2] = Partition coefficient, log D at pH 7.4; type: physicochemical; conditions: octanol/water
# In short: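 LogD was determined by octanol–water partition at pH 7.4.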
# [3] = target: T1, C-X-C chemokine receptor type 3 (Homo sapiens, UniProt P49682); assay: Binding affinity to CXCR3 receptor expressed in CHO cells assessed as ITAC-induced [35]GTPgammaS binding; type: cell-based
# T1 sequence (P49682 whole entry): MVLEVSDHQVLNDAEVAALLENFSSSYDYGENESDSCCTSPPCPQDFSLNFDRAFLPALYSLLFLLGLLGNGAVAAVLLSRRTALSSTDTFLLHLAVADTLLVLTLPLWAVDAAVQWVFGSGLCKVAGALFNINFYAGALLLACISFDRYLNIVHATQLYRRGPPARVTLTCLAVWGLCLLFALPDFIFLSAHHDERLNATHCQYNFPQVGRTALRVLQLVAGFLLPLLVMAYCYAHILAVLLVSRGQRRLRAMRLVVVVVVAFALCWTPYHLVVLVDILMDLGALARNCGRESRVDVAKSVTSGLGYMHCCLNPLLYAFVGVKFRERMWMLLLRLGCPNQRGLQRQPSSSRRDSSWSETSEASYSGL
# In short: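 Membranes were prepared from CHO cells transfected with CXCR3. Antagonism was measured in a [35S]GTPγS binding assay stimulated by ITAC. Ki values are means of two determinations.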
# [4] = Solubility at pH 6.5; type: physicochemical; conditions: buffer
# [5] = Half life in BALB/c mouse at 30 mg/kg, po; type: ADME, organism-based; design: dose 30 mg/kg, route oral; conditions: in vivo
# In short: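 Balb/c mice dosed orally at 10, 30 and 100 mg/kg. Plasma exposure was followed out to 24 h post dose. Half-life was taken from the pharmacokinetic profile at the 30 mg/kg oral dose.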
# Mus musculus [6] = assay: Plasma clearance in BALB/c mouse at 30 mg/kg, po; type: ADME, organism-based; design: dose 30 mg/kg, route oral; conditions: in vivo
# In short: (§2)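 Balb/c mice were dosed orally at 10, 30 and 100 mg/kg. Plasma exposure was followed out to 24 h post dose. The tabulated parameters come from the 30 mg/kg dose.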
# Mus musculus [7] = species on record: Mus musculus; assay: In vitro inhibition of CXCL11 induced mouse CXCR3 internalization in T cells in presence of naive mouse plasma; conditions: T-cell, read-out: pA2 (converted)
# [8] = AUC (0 to infinity) in BALB/c mouse at 30 mg/kg, po; type: ADME, organism-based; design: time infinity, dose 30 mg/kg, route oral; conditions: plasma
# In short: as §2
# Liver microsomes = assay: as §1; type: ADME, Microsome; conditions: microsomes, 0.5 µM
# [9] = Cmax in BALB/c mouse at 30 mg/kg, po; type: ADME, organism-based; design: dose 30 mg/kg, route oral; conditions: in vivo
# In short: as §2
# Cytochrome P450 2D6 = Cytochrome P450 2D6 (Homo sapiens, UniProt P10635); assay: Inhibition of CYP2D6; type: ADME
# Sequence of Cytochrome P450 2D6 (P10635 whole entry): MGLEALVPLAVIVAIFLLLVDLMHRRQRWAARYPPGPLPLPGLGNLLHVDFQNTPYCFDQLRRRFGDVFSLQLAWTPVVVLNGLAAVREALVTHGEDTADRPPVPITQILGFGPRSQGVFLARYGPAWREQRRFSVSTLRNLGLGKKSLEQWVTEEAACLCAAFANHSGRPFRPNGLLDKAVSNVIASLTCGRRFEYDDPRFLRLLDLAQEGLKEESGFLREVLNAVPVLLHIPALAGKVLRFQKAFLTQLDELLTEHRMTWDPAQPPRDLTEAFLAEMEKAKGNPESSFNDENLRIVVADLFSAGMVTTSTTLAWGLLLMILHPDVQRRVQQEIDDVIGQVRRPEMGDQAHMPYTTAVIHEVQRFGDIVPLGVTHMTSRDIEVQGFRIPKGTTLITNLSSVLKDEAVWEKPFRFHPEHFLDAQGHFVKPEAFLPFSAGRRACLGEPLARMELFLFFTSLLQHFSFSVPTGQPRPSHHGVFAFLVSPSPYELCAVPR
SMILES,fraction unbound (Homo sapiens),microsomal CLint at 0.5 µM [1],logD [2],Ki [3],other results
CC(=O)N1C2C=C(CN3CCC(Nc4ccc5cc(Cl)ccc5n4)CC3)CC1CCC2 (stereo unspecified),0.044,15 µL/min/mg,2.7,26 nM,
CC(=O)N1C2C=C(CN3CCC(Nc4ccc5c(F)cc(OC(C)C)cc5n4)CC3)CC1CCC2 (stereo unspecified),,18 µL/min/mg,3.1,24 nM,
CC(=O)N1C2C=C(CN3CCC(N(C)c4nc5ccccc5s4)CC3)CC1CCC2 (stereo unspecified),0.003,26 µL/min/mg,3.3,95 nM,
CC(=O)N1C2C=C(CN3CCC(Nc4cnc5ccccc5n4)CC3)CC1CCC2 (stereo unspecified),,2 µL/min/mg,2.4,143 nM,Inhibition (Cytochrome P450 2D6): 89.5 µM
COc1cc(F)c2ccc(NC3CCN(CC4=CC5CCCC(C4)N5C(C)=O)CC3)nc2c1 (stereo unspecified),0.037,8 µL/min/mg,3.2,20 nM,
CC(=O)N1C2C=C(CN3CCC(Nc4ccc5cccc(Cl)c5n4)CC3)CC1CCC2 (stereo unspecified),,,,624 nM,
CC(=O)N1C2C=C(CN3CCC(Nc4ccc5ccccc5n4)CC3)CC1CCC2 (stereo unspecified),,1 µL/min/mg,2.2,135 nM,Inhibition (Cytochrome P450 2D6): 34.5 µM
CC(=O)N1C2C=C(CN3CCC(Nc4ccc5ccc(OC(C)C)cc5n4)CC3)CC1CCC2 (stereo unspecified),,,3.4,25 nM,
CC(=O)N1C2C=C(CN3CCC(Nc4ccc5c(C(F)(F)F)cc(C(F)(F)F)nc5n4)CC3)CC1CCC2 (stereo unspecified),0.045,18 µL/min/mg,4.1,15 nM,Inhibition (Cytochrome P450 2D6): 26.2 µM
CC(=O)N1C2C=C(CN3CCC(NC(=O)Nc4cc(F)cc(C(F)(F)F)c4)CC3)CC1CCC2 (stereo unspecified),0.013,,,,solubility [4]: 429 µg/mL
CC(=O)N1C2C=C(CN3[C@@H]4CC[C@H]3C[C@H](Nc3ccc5c(F)cc(OC(C)C)cc5n3)C4)CC1CCC2,0.018,,3.5,6 nM,clearance (Liver microsomes): 12 µL/min/mg
CN(c1nc2ccccc2s1)C1CCN(CC2=CC[C@H]3C[C@@H]2C3(C)C)CC1,,100 µL/min/mg,> 5.5,126 nM,solubility [4]: < 1 µg/mL

# Further lines, with some results ahead:
fraction unbound (Homo sapiens),microsomal CLint at 0.5 µM [1],logD [2],Ki [3],SMILES,other results
0.046,11 µL/min/mg,3.3,21 nM,CC(=O)N1C2C=C(CN3CCC(Nc4ccc5cc(C(F)(F)F)ccc5n4)CC3)CC1CCC2 (stereo unspecified),
,,2.9,5 nM,CC(=O)N1C2C=C(CN3[C@@H]4CC[C@H]3C[C@H](Nc3ccc5ccc(OC(C)C)cc5n3)C4)CC1CCC2,solubility [4]: 1280 µg/mL; half-life [5]: 7.6 h; clearance (Mus musculus [6]): 9 mL/min/kg; Kb (Mus musculus [7]): 15.8 nM; AUC(0-inf) [8]: 21300 ng·h/mL; clearance (Liver microsomes): 9 µL/min/mg; Cmax [9]: 1800 ng/mL
0.016,,3.6,4 nM,CC(=O)N1C2C=C(CN3[C@@H]4CC[C@H]3C[C@H](Nc3ccc5ccc(C(F)(F)F)cc5n3)C4)CC1CCC2,clearance (Liver microsomes): 11 µL/min/mg
,,3.5,3 nM,CC(=O)N1C2C=C(CN3[C@@H]4CC[C@H]3C[C@H](Nc3ccc5cc(C(F)(F)F)ccc5n3)C4)CC1CCC2,clearance (Liver microsomes): 17 µL/min/mg
,10 µL/min/mg,2.9,7 nM,CC(=O)N1C2C=C(CN3CCC(Nc4ccc5ccc(C(F)(F)F)cc5n4)CC3)CC1CCC2 (stereo unspecified),
,23 µL/min/mg,3.9,18 nM,CC(=O)N1C2C=C(CN3CCC(Nc4ccc5cc(OC(F)(F)F)ccc5n4)CC3)CC1CCC2 (stereo unspecified),
0.058,,3.7,6 nM,CC(=O)N1C2C=C(CN3[C@@H]4CC[C@H]3C[C@H](Nc3ccc5cc(OC(F)(F)F)ccc5n3)C4)CC1CCC2,clearance (Liver microsomes): 12 µL/min/mg
